The source of these data is PMC4855275 (Experimental & Molecular Medicine, 2016).

“Also recorded” adds a separate entry of the source.

Data set [1] concerns the target Cdc42–PBD interaction (Homo sapiens, UniProt Q13153). The experiment in a line: SPR of Cdc42•GTP binding to immobilized PBD in presence of compound. As to conditions: 10 µM compound.
For data set [2], the target named is myc-PAK1 (pT423) in HeLa cells (Homo sapiens, UniProt Q13153). The data set is described as follows: Sorbitol-induced PAK1 autophosphorylation in cells. It counts as cell-based. To be noted: 20 μM for 2 h, then 0.4 M sorbitol. The essentials:
(§1)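 HeLa transfected (Lipofectamine, 24 h) with 2 μg myc-PAK1 or myc-PAK3 cDNA. Cells exposed to test compound 2 h, then 0.4 M sorbitol 0.5 h; lysed in HEPES/Triton buffer with NaF and vanadate. Immunoblotted with anti-phospho-group I PAK antibody (PAK1 T423; PAK3 T421); myc-PAK levels by anti-Myc; chemiluminescent detection; ≥3 experiments.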

The target in data set [3] is full-length PAK1 (Homo sapiens, UniProt Q13153). The experiment in a line: In vitro inhibition of PAK family members, PAK1. In kind it is biochemical. As to conditions: 40 μM, with Cdc42•GTP.
The target of data set [4] is Cdc42–PBD interaction (PBD of PAK1) (Homo sapiens, UniProt Q13153). The experiment in a line: ELISA of the Cdc42–PBD interaction. It counts as binding. The essentials: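 Wells coated overnight at 4 °C with His-tagged PAK1 PBD (1 μg ml⁻¹) in carbonate–bicarbonate buffer, pH 9.6; TBS-T washes. GST-Cdc42 loaded with GTPγS (0.5 h, RT), then GST-Cdc42(GTPγS) (100 ng ml⁻¹) with test compound for 0.5 h RT and 1 h 37 °C. Bound Cdc42 detected with HRP-anti-GST (200 ng ml⁻¹, 1 h, 37 °C) and ABTS (pH 5.6, 15–30 min); stopped with 1% SDS; A405.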
Background: ELISA stands for enzyme-linked immunosorbent assay.

Data set [5] relates to HeLa cells. The data set is described as follows: Cell viability / cytotoxicity. To be noted: for Light-induced cytotoxicity: during FRET analysis. In kind it is cell-based. The essentials:
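HeLa seeded at 2 × 10⁵ cells per ml. Test compound at 20 μM final for 2, 4, 6, 8 or 12 h at 37 °C. WST-8 then added (10% v/v final) for 2 h at 37 °C; absorbance read at 450 nm.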

Data set [6] addresses PBD of PAK1 (Wt-PBD) (Homo sapiens, UniProt Q13153). The experiment in a line: SPR binding to immobilized GST-PBD. To be noted: Kd for the compound–PBD interaction, 25 °C, 1:1 Langmuir model. The essentials:
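GST (reference) and wild-type GST-PBD amine-coupled to CM5 chips at about 10 000 RU. Runs at 25 °C in 10 mM HEPES, 150 mM NaCl, 0.005% P20, 0.4% DMSO, pH 7.4. Test compound injected at 12.5, 25, 50 or 100 μM, 20 μl min⁻¹. Kd taken as kd/ka from a 1:1 Langmuir fit. At least three independent experiments.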

Data set [7] deals with PBD-LL (H83L/H86L) (Homo sapiens, UniProt Q13153, H83L/H86L). The data set is described as follows: SPR binding to mutated PBD. As to conditions: 100 μM compound. The essentials:
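GST-tagged wild-type or H83L/H86L PAK1 PBD was expressed in E. coli, purified on glutathione-Sepharose, and amine-coupled to CM5 chips (~10 000 RU), with GST as control. Test compound (100 μM) was flowed at 20 μl min⁻¹, 25 °C, in 10 mM HEPES, 150 mM NaCl, 0.005% P20, 0.4% DMSO, pH 7.4. Sensorgrams were representative of ≥3 independent experiments.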

Data set [8] concerns R1K3 (PAK1 CD replaced by PAK3 CD) in HeLa cells. The experiment in a line: CD-swapping experiment, R1K3. In kind it is cell-based. To be noted: 20 μM for 2 h, then 0.4 M sorbitol.
For data set [9], the target named is full-length PAK3 (Homo sapiens, UniProt O75914). The experiment in a line: In vitro inhibition of PAK family members, PAK3. It counts as biochemical. To be noted: 40 μM, with Cdc42•GTP.
The target in data set [10] is PAK1^T423E/LL (H83L/H86L) (Homo sapiens, UniProt Q13153, H83L/H86L/T423E). The experiment in a line: In vitro kinase assay with LL mutant of active PAK1. In kind it is biochemical. To be noted: 40 μM, 0.5 h. The essentials: (§2)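 Preincubated with test compound or DMSO 0.5 h, 30 °C, then 5 μCi [γ-³²P]ATP 0.5 h, 30 °C. 15% SDS-PAGE; MBP phosphorylation read by autoradiography; total MBP immunoblot as loading control; ≥3 experiments.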

In data set [11] the target is T1, PAK1^T423E (Homo sapiens, UniProt Q13153, T423E). The data set is described as follows: In vitro PAK1 assay with active PAK1. In kind it is biochemical. As to conditions: 0.5 h; 40 μM in Figure 3c. The method, boiled down: as §2
Data set [12] concerns pMEK1^S298 in 293T cells. The experiment in a line: MEK1 S298 phosphorylation downstream of PAK1. In kind it is cell-based. As to conditions: 293T cells with myc-PAK1 and GFP-V12Cdc42, 20 μM, 2 h. The essentials: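 293T co-transfected with myc-PAK1 and GFP-V12Cdc42. After 24 h, test compound at 20 μM for 2 h. Lysates immunoblotted for pPAK1 T423 and pMEK S298; expressed proteins checked with anti-Myc and anti-GFP. Membranes blocked in 3% BSA/TBS-T, primary antibody 1 h RT, HRP secondary, chemiluminescence. At least three independent experiments.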

Data set [13] deals with myc-PAK3 (pT421) in HeLa cells (Homo sapiens, UniProt O75914). The data set is described as follows: Sorbitol-induced PAK3 autophosphorylation in cells. It counts as cell-based. As to conditions: 20 μM for 2 h, then 0.4 M sorbitol. The essentials: as §1
In data set [14] the target is YFP-PBD and CFP-V12Cdc42 fusion proteins in HeLa cells (Homo sapiens, UniProt Q13153). The data set is described as follows: FRET analysis of V12Cdc42–PBD interaction in cells. It counts as cell-based. As to conditions: 20 μM, 1.5 h. The essentials:
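HeLa on poly-L-lysine-coated coverslips transfected with YFP-PBD and CFP-V12Cdc42 plasmids. At 12 h post-transfection, DMSO or 20 μM test compound applied and imaged over 1.5 h (ex 433 nm; em 475 nm CFP, 530 nm FRET). Background-subtracted FRET/CFP ratio used as efficiency, normalised to time zero = 1; 16 cells per compound.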

For data set [15], the system named is Wt-PAK1 (full-length). As to conditions: reported; ref [11], [12]; cited from earlier work.
Data set [16] deals with T1, PAK1^T423E. As to conditions: reported; ref [11], [12]; cited from earlier work.

myc-PAK1 (pT423) in HeLa cells, sequence (Q13153 whole entry): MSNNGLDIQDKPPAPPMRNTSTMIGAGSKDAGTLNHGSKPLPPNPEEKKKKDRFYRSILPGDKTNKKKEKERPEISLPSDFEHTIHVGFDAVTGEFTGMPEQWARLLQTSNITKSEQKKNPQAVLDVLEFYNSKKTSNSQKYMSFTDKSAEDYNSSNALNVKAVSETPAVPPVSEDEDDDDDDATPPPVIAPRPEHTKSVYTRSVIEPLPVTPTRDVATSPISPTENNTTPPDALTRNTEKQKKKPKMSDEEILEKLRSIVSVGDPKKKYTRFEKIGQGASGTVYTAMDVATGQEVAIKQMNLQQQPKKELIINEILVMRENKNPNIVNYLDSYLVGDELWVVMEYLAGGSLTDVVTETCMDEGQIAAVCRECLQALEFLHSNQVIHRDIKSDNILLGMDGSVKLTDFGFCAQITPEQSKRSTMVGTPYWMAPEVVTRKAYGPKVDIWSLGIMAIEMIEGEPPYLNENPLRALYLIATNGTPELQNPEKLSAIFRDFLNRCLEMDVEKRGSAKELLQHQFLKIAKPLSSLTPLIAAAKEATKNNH
full-length PAK1, sequence (Q13153 whole entry): as above
Cdc42–PBD interaction (PBD of PAK1), sequence (Q13153 67-150): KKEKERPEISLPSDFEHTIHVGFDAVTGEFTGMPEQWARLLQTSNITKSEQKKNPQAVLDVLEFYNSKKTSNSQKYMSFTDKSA
myc-PAK3 (pT421) in HeLa cells, sequence (O75914 1-544 isoform O75914-2): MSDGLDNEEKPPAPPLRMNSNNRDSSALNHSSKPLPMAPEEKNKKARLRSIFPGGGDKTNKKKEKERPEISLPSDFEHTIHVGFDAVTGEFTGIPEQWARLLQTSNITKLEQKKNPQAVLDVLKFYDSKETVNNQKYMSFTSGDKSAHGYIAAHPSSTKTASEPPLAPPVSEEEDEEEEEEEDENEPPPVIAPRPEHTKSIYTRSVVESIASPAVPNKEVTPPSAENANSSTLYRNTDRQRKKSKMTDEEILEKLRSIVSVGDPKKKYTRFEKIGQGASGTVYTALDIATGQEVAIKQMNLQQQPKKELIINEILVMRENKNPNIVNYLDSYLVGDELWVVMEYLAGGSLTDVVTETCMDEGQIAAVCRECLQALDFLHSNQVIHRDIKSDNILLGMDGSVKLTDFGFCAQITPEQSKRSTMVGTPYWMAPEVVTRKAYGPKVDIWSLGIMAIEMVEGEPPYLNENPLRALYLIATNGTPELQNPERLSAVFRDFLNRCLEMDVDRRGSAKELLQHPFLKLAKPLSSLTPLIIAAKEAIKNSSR
PBD-LL (H83L/H86L), sequence (Q13153 67-150 H83L/H86L): as the sequence (Q13153 67-150) above, with H17L, H20L counted along it
T1 sequence (Q13153 whole entry T423E): as the sequence (Q13153 whole entry) above, with T423E counted along it
PBD of PAK1 (Wt-PBD), sequence (Q13153 67-150): as the sequence (Q13153 67-150) above
Cdc42–PBD interaction, sequence (Q13153 67-150): as above
full-length PAK3, sequence (O75914 1-544 isoform O75914-2): as the sequence (O75914 1-544 isoform O75914-2) above
PAK1^T423E/LL (H83L/H86L), sequence (Q13153 whole entry H83L/H86L/T423E): as the sequence (Q13153 whole entry) above, with H83L, H86L, T423E counted along it
YFP-PBD and CFP-V12Cdc42 fusion proteins in HeLa cells, sequence (Q13153 67-150): as the sequence (Q13153 67-150) above

As to `O=C1C=C(Br)C(=O)c2ccccc21` [compound 13, 2-Bromo-1,4-NQ], the “Interference with the Cdc42–PBD interaction” value in [1] is “effectively interfered with the Cdc42–PBD interaction”. Also, the “PAK1 autophosphorylation (pT423)” value in [2] is reported as “only weakly suppressed”. Also, the “Inhibition of full-length PAK1 (MBP phosphorylation)” value (“Inhibition of full-length PAK1” for short) in data set [3] is “selective inhibition of PAK1”. Moreover, the “Inhibitory activity on the Cdc42–PBD interaction” value (shortened to “Inhibitory activity”) in [4] was “high inhibitory activities”. For the same compound, the Light-induced cytotoxicity result in data set [5] is listed as “light-induced cytotoxicity”.
In general, Kd refers to a measure of binding affinity in units of concentration. Low readings indicate tighter binding, high ones weaker binding. Take `COC(=O)C1=CC(=O)c2ccccc2C1=O` [compound 8, 2-methoxycarbonyl-1,4-naphthoquinone]: the Kd in data set [6] is < 7 µM. Besides, the “Inhibitory activity” value in data set [4] is recorded as “high inhibitory activities”. Further, the “Binding affinity to PBD-LL compared with Wt-PBD” value in data set [7] is “significantly reduced (to approximately half of those for Wt-PBD binding)”.
Regarding `O=C1C=CC(=O)c2ccccc21` [compound 7, 1,4-naphthoquinone], in data set [8], the “Inhibition of sorbitol-activated R1K3” value is on record as “almost completely inhibited”. Also, the Kd in data set [6] was < 7 µM. Moreover, the “Inhibition of full-length PAK3 (MBP phosphorylation)” value in [9] was “suppressed the activities of both PAK1 and PAK3 to a similar degree”. In addition, in [10], the “Inhibitory effect on PAK1^T423E/LL” value was “little inhibitory effect”. In [2], the “PAK1 autophosphorylation (pT423)” value is recorded as “greatly suppressed; also recorded: almost completely inhibited”. Also, the “Inhibition of full-length PAK1” value in data set [3] was “suppressed the activities of both PAK1 and PAK3 to a similar degree”. Moreover, in data set [5] (HeLa cells, 20 μM), the Cytotoxicity entry is listed as “no significant cytotoxicity”. In addition, the “MBP phosphorylation by PAK1^T423E” value in data set [11] is reported as “markedly suppressed”. For the same compound, the “pMEK1^S298 levels” value in data set [12] is reported as “markedly decreased”. For the same compound, the “PAK3 autophosphorylation (pT421)” value in data set [13] is “greatly suppressed; also recorded: specifically inhibited”. Further, the “Binding affinity to PBD-LL compared with Wt-PBD” value in [7] is “significantly reduced (to approximately half of those for Wt-PBD binding)”. Further, in [14], the FRET efficiency result is given as “decreased”.
As to `O=C1C=C(Cl)C(=O)c2ccccc21` [compound 14, 2-Chloro-1,4-NQ], in [1], the “Interference with the Cdc42–PBD interaction” value is listed as “effectively interfered with the Cdc42–PBD interaction”. Further, the “Inhibition of sorbitol-activated R1K3” value in [8] is on record as “almost completely inhibited”. The “PAK1 autophosphorylation (pT423)” value in data set [2] is reported as “greatly suppressed; also recorded: almost completely inhibited”. Further, in [3], the “Inhibition of full-length PAK1” value is “selective inhibition of PAK1”. Besides, the “Inhibitory activity” value in data set [4] is “high inhibitory activities”. The Light-induced cytotoxicity result in data set [5] is “light-induced cytotoxicity”.
Consider `Oc1ccc2ccccc2c1SSc1c(O)ccc2ccccc12` [IPA-3, 2,2′-dihydroxy-1,10-dinaphthyldisulfide], for which, in [15], the “Inhibition of Cdc42-dependent activation of wild-type group I PAKs” value is “effectively inhibit”. Besides, the “Susceptibility of PAK1^T423E to inhibition” value in [16] is on record as “not susceptible to inhibition”.
